Measurements pooled from the literature.
Protocols differ between the studies behind these lines.
Target: Substance-P receptor (TACR1, Homo sapiens, UniProt P25103)

CN(CCN1CCC(OC(=O)Nc2ccccc2-c2ccccc2)CC1)C(=O)c1ccc(CN2CCC(C(N)=O)CC2)cc1  inhibition (ligand displacement, radioligand; 1 µM): -6%
CC(C)Cn1cnc2c(N)nc3ccccc3c21  inhibition (ligand displacement, radioligand; 10 µM): -8%
c1ccc(C(NCCNC(c2ccccc2)c2ccccc2)c2ccccc2)cc1  inhibition (cell-free assay; 10 µM): 49%
COc1ccc(C(=O)NCc2cc(C(C)C)no2)cc1OC1CCN(C)CC1  inhibition (ligand displacement, radioligand; 10 µM): 22%
COc1ccc(S(=O)(=O)N2CCCCC2)cc1C  inhibition (ligand displacement, radioligand; 10 µM): < 30%
O=C(Nc1cccnn1)N1CCN([C@@H]2CCOc3cc(C(F)(F)F)ccc32)CC1  inhibition (ligand displacement; 20 µM): 38%
C[C@H](C(=O)N[C@H]1COc2ccccc2[C@@H]1S(C)(=O)=O)c1ccc(F)cc1  inhibition (cell-free assay; 10 µM): 11%
CCCCCCCCCCCC(=O)OC[C@@H](COP(=O)(O)OCCNC(=O)c1ccc(Cn2c(=O)[nH]c3c(N)nc(OCCOC)nc32)cc1)OC(=O)CCCCCCCCCCC  inhibition (ligand displacement, radioligand; 10 µM): 23%
CC(C)N1CCC[C@H]1CNC(=O)c1cn(C2CCCC2)c(=O)c2c1c1ccccc1n2C  inhibition (ligand displacement, radioligand; 10 µM): 23%
